# Measurements reported in ChEMBL document CHEMBL1932986, “Synthesis and in vitro antimycobacterial activity of compounds derived from (R)- and (S)-2-amino-1-butanol - The crucial role of the configuration” (Eur J Med Chem, 2012).
# The source made the active and inactive calls. The calls are words filed in the database; no cut-off is given here.
# Assays:
# Bacillus subtilis [1] = experiment: Antibacterial activity against Bacillus subtilis ATCC 6633 at 50 mg/ml after 24 hrs by agar diffusion test; assay type: functional; conditions: ATCC 6633, 24 h, read-out: DIZ
# Procedure, shortened: (§1)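 Agar diffusion: wells in agar filled with […] DMSO solution of compound at various concentrations; diameter of clear zone around application point measured. Bacteria grown 24 h at 37 °C on nutrient agar. Compounds first screened at 50 mg/ml; those active then tested at lower concentrations. Bracketed value = lowest concentration (mg/ml) giving zone >11 mm, reported only if activity retained at ≤1.25 mg/ml.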
# Staphylococcus aureus [2] = experiment: Antibacterial activity against Staphylococcus aureus NRRL B 313 assessed as concentration required to produce >11 mm of zone of inhibition after 24 hrs by agar diffusion test; assay type: functional
# Procedure, shortened: (§2)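 Agar diffusion: bacteria grown 24 h at 37 °C on nutrient agar. Wells in the agar are filled with […] of compound solution in DMSO at various concentrations. The diameter of the clear zone around the application point is measured. Bracketed values give the lowest concentration (mg/ml) that produces a zone >11 mm. A first screen is run at 50 mg/ml.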
# Bacillus [3] = experiment: Antibacterial activity against Bacillus idosus B 241 at 50 mg/ml after 24 hrs by agar diffusion test; assay type: functional; conditions: B 241, 24 h, read-out: DIZ; procedure, shortened: as §1
# Bacillus cereus [4] = experiment: Antibacterial activity against Bacillus cereus ATCC 11778 at 2 mg/ml after 24 hrs by agar diffusion test; assay type: functional, organism-based; procedure, shortened: as §1
# Penicillium chrysogenum [5] = experiment: Antifungal activity against Penicillium chrysogenum CECT 2802 assessed as concentration required to produce >11 mm of zone of inhibition after 72 hrs by agar diffusion test; assay type: functional
# Procedure, shortened: (§3)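 Agar diffusion: yeasts grown on yeast peptone dextrose agar and fungi on potato dextrose agar. Wells are filled with […] of compound solution in DMSO at various concentrations, and the clear-zone diameter is measured. Bracketed values give the lowest concentration (mg/ml) that produces a zone >11 mm. A first screen is run at 50 mg/ml.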
# Micrococcus luteus [6] = experiment: Antibacterial activity against Sarcina lutea ATCC 9341 assessed as concentration required to produce >11 mm of zone of inhibition after 24 hrs by agar diffusion test; assay type: functional; procedure, shortened: as §1
# Bacillus cereus [7] = experiment: Antibacterial activity against Bacillus cereus ATCC 11778 at 50 mg/ml after 24 hrs by agar diffusion test; assay type: functional; conditions: ATCC 11778, 24 h, read-out: DIZ; procedure, shortened: as §1
# Bacillus mycoides [8] = experiment: Antibacterial activity against Bacillus mycoides DSMZ 274 at 2 mg/ml after 24 hrs by agar diffusion test; assay type: functional, organism-based; procedure, shortened: as §1
# Acinetobacter johnsonii [9] = experiment: Antibacterial activity against Acinetobacter johnsonii ATCC 17909 at 2 mg/ml after 24 hrs by agar diffusion test; assay type: functional; procedure, shortened: as §1
# Micrococcus luteus [10] = experiment: Antibacterial activity against Sarcina lutea ATCC 9341 at 50 mg/ml after 24 hrs by agar diffusion test; assay type: functional; conditions: ATCC 9341, 24 h, read-out: DIZ; procedure, shortened: as §2
# Penicillium chrysogenum [11] = experiment: Antifungal activity against Penicillium chrysogenum CECT 2802 at 50 mg/ml after 72 hrs by agar diffusion test; assay type: functional; conditions: CECT 2802, 72 h, read-out: DIZ; procedure, shortened: as §3
# Candida tropicalis [12] = experiment: Antifungal activity against Candida tropicalis ATCC 20336 assessed as concentration required to produce >11 mm of zone of inhibition after 72 hrs by agar diffusion test; assay type: functional; procedure, shortened: as §3
# Bacillus mycoides [13] = experiment: Antibacterial activity against Bacillus mycoides DSMZ 274 at 50 mg/ml after 24 hrs by agar diffusion test; assay type: functional; conditions: DSMZ 274, 24 h, read-out: DIZ; procedure, shortened: as §1
# Bacillus subtilis [14] = experiment: Antibacterial activity against Bacillus subtilis ATCC 6633 assessed as concentration required to produce >11 mm of zone of inhibition after 24 hrs by agar diffusion test; assay type: functional; procedure, shortened: as §1
# Candida tropicalis [15] = experiment: Antifungal activity against Candida tropicalis ATCC 20336 at 50 mg/ml after 72 hrs by agar diffusion test; assay type: functional; conditions: ATCC 20336, 72 h, read-out: DIZ; procedure, shortened: as §3
# Acinetobacter johnsonii [16] = experiment: Antibacterial activity against Acinetobacter johnsonii ATCC 17909 assessed as concentration required to produce >11 mm of zone of inhibition after 24 hrs by agar diffusion test; assay type: functional; procedure, shortened: as §1
# Micrococcus luteus [17] = experiment: Antibacterial activity against Micrococcus luteus ATCC 9631 at 50 mg/ml after 24 hrs by agar diffusion test; assay type: functional; conditions: ATCC 9631, 24 h, read-out: DIZ; procedure, shortened: as §1
# Saccharomyces cerevisiae [18] = experiment: Antifungal activity against Saccharomyces cerevisiae ATCC 9763 at 50 mg/ml after 72 hrs by agar diffusion test; assay type: functional; conditions: ATCC 9763, 72 h, read-out: DIZ; procedure, shortened: as §3
# Staphylococcus aureus [19] = experiment: Antibacterial activity against Staphylococcus aureus NRRL B 313 at 50 mg/ml after 24 hrs by agar diffusion test; assay type: functional; conditions: NRRL B 313, 24 h, read-out: DIZ; procedure, shortened: as §2
# Bacillus [20] = experiment: Antibacterial activity against Bacillus idosus B 241 at 2 mg/ml after 24 hrs by agar diffusion test; assay type: functional, organism-based; procedure, shortened: as §1
# Acinetobacter johnsonii [21] = experiment: Antibacterial activity against Acinetobacter johnsonii ATCC 17909 at 50 mg/ml after 24 hrs by agar diffusion test; assay type: functional; conditions: ATCC 17909, 24 h, read-out: DIZ; procedure, shortened: as §1
# Micrococcus luteus [22] = experiment: Antibacterial activity against Sarcina lutea ATCC 9341 at 2 mg/ml after 24 hrs by agar diffusion test; assay type: functional, organism-based; procedure, shortened: as §1
# Priestia megaterium [23] = experiment: Antibacterial activity against Bacillus megaterium NRRL 1353895 at 50 mg/ml after 24 hrs by agar diffusion test; assay type: functional; conditions: NRRL 1353895, 24 h, read-out: DIZ; procedure, shortened: as §1
# Escherichia coli [24] = experiment: Antibacterial activity against Escherichia coli ATCC 8739 at 2 mg/ml after 24 hrs by agar diffusion test; assay type: functional, organism-based; procedure, shortened: as §1
# Bacillus subtilis [25] = experiment: Antibacterial activity against Bacillus subtilis ATCC 6633 at 2 mg/ml after 24 hrs by agar diffusion test; assay type: functional, organism-based; procedure, shortened: as §1
# Penicillium chrysogenum [26] = experiment: Antifungal activity against Penicillium chrysogenum CECT 2802 at 2 mg/ml after 72 hrs by agar diffusion test; assay type: functional, organism-based; procedure, shortened: as §3
# Priestia megaterium [27] = experiment: Antibacterial activity against Bacillus megaterium NRRL 1353895 at 2 mg/ml after 24 hrs by agar diffusion test; assay type: functional, organism-based; procedure, shortened: as §1
# [28] = tested on: Mycobacterium tuberculosis; experiment: Antimycobacterial activity against Mycobacterium tuberculosis H37Rv after 45 days; assay type: functional
# Procedure, shortened: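 Canetti proportion method. Compound in DMSO is added to Löwenstein–Jensen egg medium before coagulation (30 min, 85 °C), tested at three levels plus a lower one where needed. Tubes are inoculated with H37Rv at 10⁵ cells/ml and incubated 45 days at 37 °C. Colony counts versus drug-free control give percentage inhibition.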
# Micrococcus luteus [29] = experiment: Antibacterial activity against Micrococcus luteus ATCC 9631 at 2 mg/ml after 24 hrs by agar diffusion test; assay type: functional, organism-based; procedure, shortened: as §1
# Bacillus [30] = experiment: Antibacterial activity against Bacillus idosus B 241 assessed as concentration required to produce >11 mm of zone of inhibition after 24 hrs by agar diffusion test; assay type: functional; procedure, shortened: as §1
# Candida tropicalis [31] = experiment: Antifungal activity against Candida tropicalis ATCC 20336 at 2 mg/ml after 72 hrs by agar diffusion test; assay type: functional, organism-based; procedure, shortened: as §3
# Bacillus mycoides [32] = experiment: Antibacterial activity against Bacillus mycoides DSMZ 274 assessed as concentration required to produce >11 mm of zone of inhibition after 24 hrs by agar diffusion test; assay type: functional; procedure, shortened: as §1
# Escherichia coli [33] = experiment: Antibacterial activity against Escherichia coli ATCC 8739 at 50 mg/ml after 24 hrs by agar diffusion test; assay type: functional; conditions: ATCC 8739, 24 h, read-out: DIZ; procedure, shortened: as §1
# Micrococcus luteus [34] = experiment: Antibacterial activity against Micrococcus luteus ATCC 9631 assessed as concentration required to produce >11 mm of zone of inhibition after 24 hrs by agar diffusion test; assay type: functional; procedure, shortened: as §1
# Priestia megaterium [35] = experiment: Antibacterial activity against Bacillus megaterium NRRL 1353895 assessed as concentration required to produce >11 mm of zone of inhibition after 24 hrs by agar diffusion test; assay type: functional; procedure, shortened: as §1
# Saccharomyces cerevisiae [36] = experiment: Antifungal activity against Saccharomyces cerevisiae ATCC 9763 at 2 mg/ml after 72 hrs by agar diffusion test; assay type: functional, organism-based; procedure, shortened: as §3
# Saccharomyces cerevisiae [37] = experiment: Antifungal activity against Saccharomyces cerevisiae ATCC 9763 assessed as concentration required to produce >11 mm of zone of inhibition after 72 hrs by agar diffusion test; assay type: functional; procedure, shortened: as §3
# Staphylococcus aureus [38] = experiment: Antibacterial activity against Staphylococcus aureus NRRL B 313 at 2 mg/ml after 24 hrs by agar diffusion test; assay type: functional, organism-based; procedure, shortened: as §2
# Bacillus cereus [39] = experiment: Antibacterial activity against Bacillus cereus ATCC 11778 assessed as concentration required to produce >11 mm of zone of inhibition after 24 hrs by agar diffusion test; assay type: functional; procedure, shortened: as §1
structure (smiles),measurement,setting,value
CC[C@H](CO)NCc1c2ccccc2cc2ccccc12,zone of inhibition at 50000 µg/mL,Bacillus subtilis [1],18 mm
same,Activity,Staphylococcus aureus [2],0.03 mg/mL
same,zone of inhibition at 50000 µg/mL,Bacillus [3],19 mm
same,diameter of the inhibition zone (DIZ),Bacillus cereus [4],inactive
same,Activity,Penicillium chrysogenum [5],0.06 mg/mL
same,Activity,Micrococcus luteus [6],0.3 mg/mL
same,zone of inhibition at 50000 µg/mL,Bacillus cereus [7],19 mm
same,diameter of the inhibition zone (DIZ),Bacillus mycoides [8],inactive
same,diameter of the inhibition zone (DIZ),Acinetobacter johnsonii [9],inactive
same,zone of inhibition at 50000 µg/mL,Micrococcus luteus [10],18 mm
same,zone of inhibition at 50000 µg/mL,Penicillium chrysogenum [11],16 mm
same,Activity,Candida tropicalis [12],0.0125 mg/mL
same,zone of inhibition at 50000 µg/mL,Bacillus mycoides [13],20 mm
same,Activity,Bacillus subtilis [14],0.3 mg/mL
same,zone of inhibition at 50000 µg/mL,Candida tropicalis [15],31 mm
same,Activity,Acinetobacter johnsonii [16],0.6 mg/mL
same,zone of inhibition at 50000 µg/mL,Micrococcus luteus [17],19 mm
same,zone of inhibition at 50000 µg/mL,Saccharomyces cerevisiae [18],32 mm
same,zone of inhibition at 50000 µg/mL,Staphylococcus aureus [19],19 mm
same,diameter of the inhibition zone (DIZ),Bacillus [20],inactive
same,zone of inhibition at 50000 µg/mL,Acinetobacter johnsonii [21],17 mm
same,diameter of the inhibition zone (DIZ),Micrococcus luteus [22],inactive
same,zone of inhibition at 50000 µg/mL,Priestia megaterium [23],20 mm
same,diameter of the inhibition zone (DIZ),Escherichia coli [24],inactive
same,diameter of the inhibition zone (DIZ),Bacillus subtilis [25],inactive
same,diameter of the inhibition zone (DIZ),Penicillium chrysogenum [26],inactive
same,diameter of the inhibition zone (DIZ),Priestia megaterium [27],inactive
same,MIC,[28],17.9 µM
same,diameter of the inhibition zone (DIZ),Micrococcus luteus [29],inactive
same,Activity,Bacillus [30],1.25 mg/mL
same,diameter of the inhibition zone (DIZ),Candida tropicalis [31],inactive
same,Activity,Bacillus mycoides [32],0.6 mg/mL
same,zone of inhibition at 50000 µg/mL,Escherichia coli [33],12 mm
same,Activity,Micrococcus luteus [34],0.3 mg/mL
same,Activity,Priestia megaterium [35],0.6 mg/mL
same,diameter of the inhibition zone (DIZ),Saccharomyces cerevisiae [36],inactive
same,Activity,Saccharomyces cerevisiae [37],0.0125 mg/mL
same,diameter of the inhibition zone (DIZ),Staphylococcus aureus [38],inactive
same,Activity,Bacillus cereus [39],0.3 mg/mL
